Converted amounts (≈) assume the structure as drawn. The source made the active and inactive calls. The calls are words filed in the database; no cut-off is given here.
What was measured:
Escherichia coli [1] = assay: Bactericidal activity against sodA gene-deficient Escherichia coli K-12 3144 at 0.4 ug/ml; type: functional, organism-based
Escherichia coli [2] = assay: Bactericidal activity against sodA gene-deficient Escherichia coli K-12 3144 after 2 hrs; type: functional, organism-based
Escherichia coli [3] = assay: Bactericidal activity against sodB gene-deficient Escherichia coli K-12 3145 after 2 hrs; type: functional, organism-based
Escherichia coli [4] = assay: Bactericidal activity against sodB gene-deficient Escherichia coli K-12 3145 at 0.4 ug/ml; type: functional, organism-based
Escherichia coli [5] = assay: Bactericidal activity against katG gene-deficient Escherichia coli K-12 3157 at 100 times MIC; type: functional, organism-based
Escherichia coli [6] = assay: Bactericidal activity against katG,katE gene-deficient Escherichia coli K-12 3201 at 100 times MIC; type: functional, organism-based
Escherichia coli [7] = assay: Bactericidal activity against Escherichia coli K-12 BW25113 at 100 times MIC; type: functional, organism-based
Escherichia coli [8] = assay: Bactericidal activity against ahpC gene-deficient Escherichia coli K-12 3200 at 100 times MIC; type: functional, organism-based
Escherichia coli [9] = assay: Bactericidal activity against katG gene-deficient Escherichia coli K-12 3157 after 18 hrs; type: functional; details: K-12 3157, 18 h
Escherichia coli [10] = assay: Bactericidal activity against katG,katE gene-deficient Escherichia coli K-12 3201 after 18 hrs; type: functional; details: K-12 3201, 18 h
Escherichia coli [11] = assay: Antimicrobial activity against katG gene-deficient Escherichia coli K-12 3157 by broth dilution method; type: functional
In short: (§1)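 Broth dilution in LB medium, about 10^5 bacteria per 1-ml tube, with drug concentrations rising in 50% increments. Tubes were incubated overnight at 37°C and read visually. MIC was the lowest concentration that prevented visible growth.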

Escherichia coli [12] = assay: Antimicrobial activity against Escherichia coli K-12 BW25113 by broth dilution method; type: functional; in short: as §1
Escherichia coli [13] = assay: Bactericidal activity against sodA, sodB gene-deficient Escherichia coli K-12 3156 after 18 hrs; type: functional; details: K-12 3156, 18 h
Escherichia coli [14] = assay: Bactericidal activity against katG,katE gene-deficient Escherichia coli K-12 3201 after 2 hrs relative to wild-type; type: functional
Escherichia coli [15] = assay: Bactericidal activity against sodA gene-deficient Escherichia coli K-12 3144 after 18 hrs; type: functional; details: K-12 3144, 18 h
Escherichia coli [16] = assay: Bactericidal activity against katG gene-deficient Escherichia coli K-12 3157 at 10 times MIC pretreated with 250 uM bipyridyl relative to wild-type; type: functional
Escherichia coli [17] = assay: Bactericidal activity against katG gene-deficient Escherichia coli K-12 3157 after 2 hrs pretreated with 100 mM thiourea relative to wild-type; type: functional
Escherichia coli [18] = assay: Bactericidal activity against Escherichia coli K-12 BW25113 after 18 hrs; type: functional; details: K-12 BW25113, 18 h
Escherichia coli [19] = assay: Bactericidal activity against katG gene-deficient Escherichia coli K-12 3157 after 2 hrs relative to wild-type; type: functional
Escherichia coli [20] = assay: Bactericidal activity against katG gene-deficient Escherichia coli K-12 3157 at 10 times MIC relative to wild-type; type: functional
Escherichia coli [21] = assay: Bactericidal activity against katG,katE gene-deficient Escherichia coli K-12 3201 at 10 times MIC relative to wild-type; type: functional
Escherichia coli [22] = assay: Bactericidal activity against ahpC gene-deficient Escherichia coli K-12 3200 after 18 hrs; type: functional; details: K-12 3200, 18 h
Escherichia coli [23] = assay: Antimicrobial activity against sodA, sodB gene-deficient Escherichia coli K-12 3156 by broth dilution method; type: functional; in short: as §1
Escherichia coli [24] = assay: Antimicrobial activity against ahpC gene-deficient Escherichia coli K-12 3200 by broth dilution method; type: functional; in short: as §1
Escherichia coli [25] = assay: Antimicrobial activity against katG,katE gene-deficient Escherichia coli K-12 3201 by broth dilution method; type: functional; in short: as §1
Escherichia coli [26] = assay: Antimicrobial activity against sodB gene-deficient Escherichia coli K-12 DKsodB by broth dilution method; type: functional; in short: as §1
Escherichia coli [27] = assay: Bactericidal activity against sodA, sodB gene-deficient Escherichia coli K-12 3156 at 0.4 ug/ml relative to wild-type; type: functional
Escherichia coli [28] = assay: Bactericidal activity against katE gene-deficient Escherichia coli K-12 3202 after 18 hrs; type: functional; details: K-12 3202, 18 h
Escherichia coli [29] = assay: Bactericidal activity against katG gene-deficient Escherichia coli K-12 3157 at 10 times MIC pretreated with 100 mM thiourea relative to wild-type; type: functional
Escherichia coli [30] = assay: Bactericidal activity against sodA, sodB gene-deficient Escherichia coli K-12 3156 after 2 hrs relative to wild-type; type: functional
Escherichia coli [31] = assay: Bactericidal activity against sodB gene-deficient Escherichia coli K-12 DK after 18 hrs; type: functional
Escherichia coli [32] = assay: Bactericidal activity against katG gene-deficient Escherichia coli K-12 3157 after 2 hrs pretreated with 250 uM bipyridyl relative to wild-type; type: functional
Escherichia coli [33] = assay: Antimicrobial activity against katE gene-deficient Escherichia coli K-12 3202 by broth dilution method; type: functional; in short: as §1
Escherichia coli [34] = assay: Bactericidal activity against sodB gene-deficient Escherichia coli K-12 DKsodB at 0.4 ug/ml; type: functional, organism-based
Escherichia coli [35] = assay: Bactericidal activity against sodB gene-deficient Escherichia coli K-12 3145 after 18 hrs; type: functional; details: K-12 3145, 18 h
Escherichia coli [36] = assay: Antimicrobial activity against sodA gene-deficient Escherichia coli K-12 3144 by broth dilution method; type: functional; in short: as §1
Escherichia coli [37] = assay: Bactericidal activity against sodB gene-deficient Escherichia coli K-12 DKsodB after 2 hrs; type: functional, organism-based
Escherichia coli [38] = assay: Antimicrobial activity against sodB gene-deficient Escherichia coli K-12 3145 by broth dilution method; type: functional; in short: as §1

SMILES | Activity (Escherichia coli [1]) | Activity (Escherichia coli [2]) | Activity (Escherichia coli [3]) | Activity (Escherichia coli [4]) | MBC (Escherichia coli [9]) | MBC (Escherichia coli [10]) | MIC (Escherichia coli [11]) | MIC (Escherichia coli [12]) | MBC (Escherichia coli [13]) | MBC (Escherichia coli [15]) | MBC (Escherichia coli [18]) | MBC (Escherichia coli [22]) | MIC (Escherichia coli [23]) | MIC (Escherichia coli [24]) | MIC (Escherichia coli [25]) | MIC (Escherichia coli [26]) | MBC (Escherichia coli [28]) | MIC (Escherichia coli [33]) | MIC (Escherichia coli [36]) | MIC (Escherichia coli [38]) | also measured
CCn1cc(C(=O)O)c(=O)c2cc3c(cc21)OCO3 | Active | Active | Active | Active |  |  |  |  |  |  |  |  |  |  |  |  |  |  |  |  | 
O=C(N[C@H](CO)[C@H](O)c1ccc([N+](=O)[O-])cc1)C(Cl)Cl |  |  |  |  |  |  |  |  |  |  |  |  |  |  |  |  |  |  |  |  | Activity (Escherichia coli [5]): inactive; Activity (Escherichia coli [6]): inactive; Activity (Escherichia coli [7]): inactive; Activity (Escherichia coli [8]): inactive
O=C(O)c1cn(C2CC2)c2cc(N3CCNCC3)c(F)cc2c1=O | Active | Active | Active | Active |  |  |  |  |  |  |  |  |  |  |  |  |  |  |  |  | 
CCn1cc(C(=O)O)c(=O)c2cc(F)c(N3CCNCC3)cc21 [NORFLOXACIN] | Active | Active | Active | Active | 0.16 µg/mL (≈ 0.501 µM) | 0.32 µg/mL (≈ 1 µM) | 0.04 µg/mL | 0.04 µg/mL | 0.16 µg/mL (≈ 0.501 µM) | 0.32 µg/mL (≈ 1 µM) | 0.32 µg/mL (≈ 1 µM) | 0.16 µg/mL (≈ 0.501 µM) | 0.04 µg/mL | 0.04 µg/mL | 0.08 µg/mL | 0.04 µg/mL | 0.16 µg/mL (≈ 0.501 µM) | 0.04 µg/mL | 0.04 µg/mL | 0.04 µg/mL | fold change (FC) (Escherichia coli [14]): 10; fold change (FC) (Escherichia coli [16]): 10; fold change (FC) (Escherichia coli [17]): 10; fold change (FC) (Escherichia coli [19]): 10; fold change (FC) (Escherichia coli [20]): 10; fold change (FC) (Escherichia coli [21]): 10; fold change (FC) (Escherichia coli [27]): 10; fold change (FC) (Escherichia coli [29]): 10; fold change (FC) (Escherichia coli [30]): 10; MBC (Escherichia coli [31]): 0.32 µg/mL (≈ 1 µM); fold change (FC) (Escherichia coli [32]): 10; Activity (Escherichia coli [34]): Active; MBC (Escherichia coli [35]): 0.32 µg/mL (≈ 1 µM); Activity (Escherichia coli [37]): Active
CC1(C)S[C@@H]2[C@H](NC(=O)[C@H](N)c3ccccc3)C(=O)N2[C@H]1C(=O)O [AMPICILLIN] |  |  |  |  | 80 µg/mL (≈ 229 µM) | 80 µg/mL (≈ 229 µM) | 15 µg/mL | 15 µg/mL | 20 µg/mL (≈ 57.2 µM) | 80 µg/mL (≈ 229 µM) | 80 µg/mL (≈ 229 µM) | 40 µg/mL (≈ 114 µM) | 15 µg/mL | 15 µg/mL | 30 µg/mL | 15 µg/mL | 80 µg/mL (≈ 229 µM) | 15 µg/mL | 15 µg/mL | 15 µg/mL | MBC (Escherichia coli [31]): 80 µg/mL (≈ 229 µM); MBC (Escherichia coli [35]): 80 µg/mL (≈ 229 µM)
c1ccc(-c2ccccn2)nc1 [DIPYRIDYL] |  |  |  |  |  |  | 500 µM | 500 µM |  |  |  |  | 500 µM | 500 µM | 500 µM | 500 µM |  | 500 µM | 500 µM | 500 µM | 
NC[C@H]1O[C@H](O[C@H]2[C@H](O)[C@@H](O[C@H]3O[C@H](CO)[C@@H](O)[C@H](N)[C@H]3O)[C@H](N)C[C@@H]2N)[C@H](O)[C@@H](O)[C@@H]1O [KANAMYCIN] |  |  |  |  | 20 µg/mL (≈ 41.3 µM) | 20 µg/mL (≈ 41.3 µM) | 0.6 µg/mL | 0.6 µg/mL | 10 µg/mL (≈ 20.6 µM) | 20 µg/mL (≈ 41.3 µM) | 20 µg/mL (≈ 41.3 µM) | 10 µg/mL (≈ 20.6 µM) | 0.6 µg/mL | 2.4 µg/mL | 1.2 µg/mL | 0.6 µg/mL | 20 µg/mL (≈ 41.3 µM) | 0.6 µg/mL | 0.6 µg/mL | 0.6 µg/mL | MBC (Escherichia coli [31]): 20 µg/mL (≈ 41.3 µM); MBC (Escherichia coli [35]): 20 µg/mL (≈ 41.3 µM)

Source: ChEMBL document CHEMBL1649176, “Contribution of oxidative damage to antimicrobial lethality” (2009)
